Results collected from several papers.
Each line is one published result; the experiments were not run side by side.
FLT3: Receptor-type tyrosine-protein kinase FLT3 (FLT3, Homo sapiens, UniProt P36888)
FLT3 K663Q: Receptor-type tyrosine-protein kinase FLT3 (FLT3, Homo sapiens, UniProt P36888, K663Q)
FLT3 D835H: Receptor-type tyrosine-protein kinase FLT3 (FLT3, Homo sapiens, UniProt P36888, D835H)
FLT3 R834Q: Receptor-type tyrosine-protein kinase FLT3 (FLT3, Homo sapiens, UniProt P36888, R834Q)
FLT3 autoinhibited: Receptor-type tyrosine-protein kinase FLT3, autoinhibited (FLT3, Homo sapiens, UniProt P36888)
FLT3 D835V: Receptor-type tyrosine-protein kinase FLT3 (FLT3, Homo sapiens, UniProt P36888, D835V)
FLT3 F691L/ITD: Receptor-type tyrosine-protein kinase FLT3 (FLT3, Homo sapiens, UniProt P36888, F691L/ITD)
FLT3 D835Y: Receptor-type tyrosine-protein kinase FLT3 (FLT3, Homo sapiens, UniProt P36888, D835Y)
FLT3 N841I: Receptor-type tyrosine-protein kinase FLT3 (FLT3, Homo sapiens, UniProt P36888, N841I)

CCN(CC)c1ccc(C2=NNC(=O)CC2C)cc1[N+](=O)[O-] (stereo not drawn) — remaining activity (FLT3; enzyme activity, inhibitor; 10 µM): 89%
Cc1cnc(Nc2ccc(C(=O)N3CCC(N4CCCC4)CC3)cc2)nc1-c1cc2ccccc2s1 — remaining binding (FLT3 K663Q; binding, competition with immobilised ligand; 1 µM): 2.2%
C[C@@H]1CCN(c2nccc(-c3cnn4ncccc34)n2)C1 — remaining binding (FLT3 D835H; binding; 1 µM): 100%
Cc1ccc(C(=O)Nc2ccc(CN3CCN(C)CC3)c(C(F)(F)F)c2)cc1C#Cc1cnc2cccnn12 — remaining activity (FLT3; enzyme activity, inhibitor; 23.5 nM): 58%
O=C(c1ccc(Nc2ncc(Cl)c(-c3cc4ccccc4s3)n2)cc1)N1CCC(N2CCCC2)CC1 — remaining binding (FLT3 R834Q; binding, competition with immobilised ligand; 1 µM): 11%
COc1cc2c(Nc3ccc(Br)cc3F)ncnc2cc1OCC1CCN(C)CC1 — remaining signal (FLT3; cell-free assay; 0.5 µM): 43.7%
Cc1[nH]c(/C=C2\C(=O)Nc3ccc(F)cc32)c(C)c1C(=O)N[C@H]1CCN(C(=O)N(C)C)C1 — remaining activity (FLT3; enzyme activity, inhibitor; 0.1 µM): 3%
O=[N+]([O-])c1cccc2[nH]c(CNc3nc(N4CCOCC4)nc4c3ncn4-c3ccsc3)nc12 — binding vs control (FLT3 K663Q; binding, competition with immobilised ligand; 10 µM): 5.2%
O=C(NCCCC1CCCCC1)c1ccc(CNC(=O)c2cnn(-c3ccccc3)c2C(F)(F)F)cc1 — remaining binding (FLT3 autoinhibited; cell-free assay, competition with immobilised ligand; 0.1 µM): 100%
CN(c1nccc(-c2cnn3ncccc23)n1)C1CC1 — remaining binding (FLT3 D835V; binding; 1 µM): 78%
O=C(Nc1cnn(-c2csc(C(=O)NC3COC3)c2)c1)Nc1ccccc1Cl — remaining activity (FLT3; enzyme activity, inhibitor; 5 µM): 89.7%
O=C(NCCCN1CCOCC1)c1ccc(Nc2ncc(Cl)c(-c3ccc(Cl)s3)n2)cc1 — remaining binding (FLT3 F691L/ITD; binding, competition with immobilised ligand; 1 µM): 5.1%
Cc1c(C(=O)O)cc(-c2ccc(C3CCNCC3)cc2)c2ccc(-c3ccc(C(F)(F)F)cc3)cc12 — remaining binding (FLT3 R834Q; binding, competition with immobilised ligand; 1 µM): 100%
O=C(c1ccc(Nc2nccc(-c3cc4ccccc4s3)n2)cc1)N1CCC(N2CCCC2)CC1 — remaining binding (Receptor-type tyrosine-protein kinase FLT3 (FLT3, Homo sapiens, UniProt P36888, D835V/ITD); binding, competition with immobilised ligand; 1 µM): 8.3%
CCCOc1ccc(OC)c(F)c1C(=O)c1ccc(C(=O)N[C@@H]2CNC[C@H]2NC(=O)c2ccc3[nH]ncc3c2)cc1 — remaining activity (FLT3; enzyme activity, inhibitor; 10 µM): 32%
O=C1NC(=O)c2cc(Nc3ccc(F)cc3)c(Nc3ccc(F)cc3)cc21 — remaining signal (FLT3; cell-free assay; 0.5 µM): 91.5%
Cc1ccc(NC(=O)c2ccc(C)c(C(F)(F)F)c2)cc1C#Cc1nn(C2CCC(O)CC2)c2ncnc(N)c12 (stereo not drawn) — remaining signal (FLT3; cell-free assay; 10 µM): 73%
CCCCN(CCCC)C(=O)CN1C[C@H](c2cc(OC)c3c(c2)OCO3)[C@@H](C(=O)O)[C@@H]1CC(C)(C)CCC — remaining binding (FLT3 autoinhibited; cell-free assay, competition with immobilised ligand; 1 µM): 76%
COc1cc(Nc2c(C#N)cnc3cc(OCCCN4CCN(C)CC4)c(OC)cc23)c(Cl)cc1Cl — remaining signal (FLT3; cell-free assay; 0.5 µM): 30.3%
CN(C)c1ncc(F)c(-c2cnn3ncccc23)n1 — remaining binding (FLT3 D835Y; binding; 1 µM): 100%
C[C@H](c1ccnc(Nc2nc3ccc(-c4cc(N(C)C)ncn4)cc3[nH]2)c1)N1CCN(C(=O)CC(F)(F)F)CC1 — remaining binding (FLT3; cell-free assay, competition with immobilised ligand; 0.1 µM): 67%
N[C@H]1CCN(c2nccc(-c3cnn4ncccc34)n2)C1 — remaining binding (FLT3 D835Y; binding; 1 µM): 97%
O=C(NCCCN1CCOCC1)c1ccc(Nc2nccc(-c3cc4ccccc4s3)n2)cc1 — remaining binding (FLT3; binding, competition with immobilised ligand; 1 µM): 61%
O=C1Nc2ccc(Cl)cc2C1=Cc1cc(Cl)c(O)c(Cl)c1 — remaining signal (FLT3; cell-free assay; 0.5 µM): 26.5%
Cc1cnc(NC2CCOCC2)nc1-n1cnc(C(=O)NC(CN)c2cc(F)cc(Cl)c2)c1 (stereo not drawn) — remaining activity (FLT3; enzyme activity, inhibitor, radiometric; 1 µM): 94%
Cc1ccc(C(=O)NCc2ccsc2)cc1C#Cc1cn(C(C)C)c2ncnc(N)c12 — activity vs control (FLT3 D835Y; enzyme activity, inhibitor; 1 µM): 118%
CN(CCCC(F)(F)F)c1nccc(-c2cnn3ncccc23)n1 — remaining binding (FLT3 D835H; binding; 1 µM): 96%
Cc1cc(NC(=O)c2cccc3cc(-c4cccc5[nH]nc(N)c45)ccc23)ccc1F — activity vs control (FLT3; enzyme activity, inhibitor; 0.1 µM): 109%
NS(=O)(=O)c1cc(NC(=O)Cc2ccccc2)ccc1Oc1cccc(Cl)c1 — remaining binding (FLT3 D835V; cell-free assay, competition with immobilised ligand; 1 µM): 86%
c1cnn2ncc(-c3ccnc(N4CCC45COC5)n3)c2c1 — remaining binding (FLT3 N841I; binding; 1 µM): 72%
CC(=O)Nc1c(C(C)=O)c(=O)n(C)c2nc(-c3ccc(Cl)cc3Cl)c(-c3ccc(Cl)cc3)cc12 — remaining binding (FLT3 F691L/ITD; cell-free assay, competition with immobilised ligand; 1 µM): 100%
CN(C)c1nccc(-c2cnc3ncccn23)n1 — remaining binding (FLT3 D835Y; binding; 1 µM): 78%
CCOCCn1cc(C(=O)Nc2ccc(-n3nc(-c4cccnc4)cc3C(F)(F)F)cn2)ccc1=O — remaining binding (FLT3 D835H; cell-free assay, competition with immobilised ligand; 1 µM): 87%
O=C(c1ccc(Nc2ncc(Cl)c(-c3ccc(Cl)s3)n2)cc1)N1CCC(N2CCCC2)CC1 — remaining binding (FLT3 F691L/ITD; binding, competition with immobilised ligand; 1 µM): 1.8%
CCN(CC)CCNC(=O)c1c(C)[nH]c(/C=C2\C(=O)Nc3ccc(F)cc32)c1C — remaining activity (FLT3; enzyme activity, inhibitor; 1 µM): 1%
CCCOc1ccc([C@H]2[C@H](C(=O)O)[C@@H](c3ccc4c(c3)OCO4)CN2CC(=O)Nc2c(CC)cccc2CC)cc1 — remaining binding (FLT3 N841I; cell-free assay, competition with immobilised ligand; 1 µM): 93%
CC(C)(C)c1nc2c(s1)c1nc(N)ncc1c1ccc(NS(=O)(=O)c3c(F)cccc3F)c(F)c12 — remaining activity (FLT3; enzyme activity, inhibitor, radiometric; 1 µM): 104%
CC1CCCN1c1nccc(-c2cnn3ncccc23)n1 (stereo not drawn) — remaining binding (FLT3 R834Q; binding; 1 µM): 100%
Nc1ncnc2occ(-c3ccc(NC(=O)Nc4cc(C(F)(F)F)ccc4F)cc3)c12 — remaining signal (FLT3; cell-free assay, inhibitor; 20 µM): 1.8%
